The list is not random: actives were taken first. Their share in the collection is about 1.7%.
NS3 helicase inh = blocks Hepatitis C virus NS3 helicase unwinding; AID 1800; hit rate 0.56% among 290,000; NS3 helicase DNA unwinding, Cy5 molecular beacon fluorescence; inhibition, % at 10.9 µM;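 active means inhibition above the mean of all tested compounds plus 3 SD, set per campaign, cut at about 35% in these data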
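Test system: hepatitis C virus NS3 helicase domain fragment enzyme. Also added: annealed dual-labelled DNA beacon duplex, ATP-started. Timing: 60 min unwinding reaction at 25 °C after ATP addition. Technique: Cy5 fluorescence. Measure: % inhibition of unwinding.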
MEX-5 binding = C. elegans MEX-5 TCR-2 RNA binding activity; Q9XUB2; MEX-5/FITC-TCR2 RNA binding, fluorescence polarization; hits give low values; activity score (negative = inhibition of binding), % at 10 µM; hit rate 0.38% among 300,000; AID 1832;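 active means inhibition past about -25% in most replicates, and total fluorescence under double the plate's negative control median, limit read from the data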
Target sequence (Q9XUB2 whole entry, looked up): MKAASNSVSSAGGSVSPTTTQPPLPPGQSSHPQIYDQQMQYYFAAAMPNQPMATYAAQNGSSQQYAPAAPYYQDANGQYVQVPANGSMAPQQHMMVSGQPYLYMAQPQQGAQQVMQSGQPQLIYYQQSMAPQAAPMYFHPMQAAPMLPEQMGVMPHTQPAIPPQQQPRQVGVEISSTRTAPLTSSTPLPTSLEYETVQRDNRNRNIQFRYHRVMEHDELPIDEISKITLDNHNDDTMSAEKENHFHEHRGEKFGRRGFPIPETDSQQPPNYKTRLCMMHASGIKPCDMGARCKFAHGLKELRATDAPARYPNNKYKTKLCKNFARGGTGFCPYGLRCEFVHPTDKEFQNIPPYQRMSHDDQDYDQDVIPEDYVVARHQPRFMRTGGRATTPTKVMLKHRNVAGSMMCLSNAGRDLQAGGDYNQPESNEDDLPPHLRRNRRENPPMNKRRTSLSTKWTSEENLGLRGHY
HCV core dimer = blocks dimerization of HCV core protein | AID 1899 | inhibition, % at 5 µM | TR-FRET GST/Flag-core106 dimerization, 1536-well | hit rate 0.33% among 300,000;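 active means inhibition above the mean of all tested compounds plus 3 SD, set per screening campaign, cut at about 45% in these data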
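Assay system: tagged HCV core106 pair (GST and Flag); medium: KF-containing HEPES buffer, pH 7.45, DTT, CHAPS, BSA; also added: Eu donor and XL665 acceptor anti-tag antibodies; dosing: 5 µM single dose; timing: compound-protein-antibody incubation 4 h at 22.5 °C; signal: TR-FRET 671 and 617 nm emission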
EBV gp42 block = blocks Epstein-Barr virus glycoprotein 42 binding. Fluorescence polarization binding assay, mP read-out. hit rate 0.42% among 220,000. Q1HVG2. inhibition, % (tested at 21.74 µM); in the data active means inhibition above about 50%
ZTA DNA inh = blocks Epstein-Barr virus ZTA, an EBNA-1 counter-screen | P03206 | ZTA-DNA binding, fluorescence polarization | inhibition, % at 11 µM | hit rate 0.15% among 320,000; in the data active means inhibition above about 33%
EBNA-1 inhibitor = blocks EBNA-1 binding to DNA. EBNA-1 DNA binding, fluorescence polarization. inhibition, % at 14.8 µM. AID 1950. hit rate 0.34% among 300,000; in the data active means inhibition above about 28%
Large screens that a line does not name were inactive.

O=S(=O)([N-]c1nc2ccccc2nc1-[n+]1ccc(-c2ccncc2)cc1)c1ccccc1	EBV gp42 block 56.0
Cc1cccc(C(=O)N[C@H](C(=O)OCc2cc(=O)n3c(n2)sc2ccccc23)C(C)C)c1	HCV core dimer 49
Cc1cc[n+](-c2[nH]c(=O)sc2/C=N/NC([S-])=Nc2ccccc2)cc1C	EBV gp42 block 64
CC(=O)OCCCN1C(=O)c2cccc3cc(Br)cc(c23)C1=O	none (no result: EBV gp42 block)
COc1ccc(CCN2CCCC(CN(C)Cc3cc(Cl)c(O)c(OC)c3)C2)cc1 (stereo unspecified)	none (no result: HCV core dimer, EBV gp42 block, ZTA DNA inh, EBNA-1 inhibitor)
Cc1oc(-c2ccccc2Cl)nc1CS(=O)CC(=O)NCc1ccc2c(c1)OCO2 (stereo unspecified)	none (no result: EBV gp42 block)
CCOC(=O)c1sc(NC(=S)NC(=O)CC(C)C)cc1C	HCV core dimer 71
COc1cc(/C=C(\C#N)c2nc(-c3cc4ccccc4oc3=O)cs2)ccc1O	none
COC(=O)c1[nH]c2c(c1C)C(=O)CC(c1ccccc1)C2 (stereo unspecified)	none
Cc1ccc(S(=O)(=O)N(CC(=O)N/N=C/c2cccc(C)c2)c2cccc3cccnc23)cc1	none
CC1C(=O)NN=C1C(=O)N/N=C/c1ccco1 (stereo unspecified)	MEX-5 binding -26.0
COc1ccc(CN(CC(=O)NCc2ccccc2)C(=O)CCC(=O)Nc2ccccn2)cc1	none (no result: EBV gp42 block)
CC(=O)C1=C(O)C(=O)N(Cc2ccco2)C1c1cccc(F)c1 (stereo unspecified)	none
Cc1nn2c(N)c(-c3ccccc3)cnc2c1-c1ccccc1	none (no result: EBV gp42 block)
O=C1c2cccc3c(O)ccc(c23)C(=O)N1Cc1ccco1	MEX-5 binding inconclusive, EBV gp42 block 171.9 (no result: HCV core dimer, ZTA DNA inh, EBNA-1 inhibitor)
Cn1c(=O)c(Nc2ccc(Cl)cc2)c2c3c(cccc31)C(=O)c1ccccc1-2	MEX-5 binding -41, EBV gp42 block 176
CSc1nnc(Nc2ccccc2C)s1	none
COc1ccc(-c2nc(CCNC(=O)c3cccs3)cs2)cc1	none
CSCC[C@H](NC(=O)[C@@H]1Cc2ccccc2CN1)C(=O)NC[C@H]1CC[C@H](C(=O)O)CC1	none (no result: EBV gp42 block)
CSCCCc1cn([C@@H](CO)C(=O)NCCCCCCCCCCC(=O)N2CCNCC2)nn1	none (no result: NS3 helicase inh, EBV gp42 block)
CCCCC1C2C(=O)N(c3ccc(C)cc3)C(=O)C2ON1c1ccccc1 (stereo unspecified)	none
COc1ccc2nc3ccccc3nc2c1NC(=O)c1ccc(Cl)cc1Cl	MEX-5 binding -53
CC(=O)c1sc2nc(-c3cccs3)ccc2c1N	none
Cc1ccc(CSc2nc3ccccc3c(=O)n2Cc2ccco2)cc1	none
O=C1Nc2ccccc2S/C1=C\C(=O)N1CCCC1	none
COc1ccc(N=Cc2c(O)n(-c3cccc(C)n3)c(=O)c3ccccc23)c(OC)c1	MEX-5 binding -68.6
Cc1cnc(NC(=O)c2cc3ccccc3o2)s1	none
COC(=O)CCCC1=CC2=CC(=O)C(C)(OC(=O)c3ccco3)C(=O)C2=CO1 (stereo unspecified)	MEX-5 binding -42 (no result: NS3 helicase inh, EBV gp42 block)
Cc1ccc(N2C(=O)C3C(C2=O)C(C(=O)c2ccc(Cl)cc2)N2CCCC32)cc1 (stereo unspecified)	HCV core dimer 62, EBV gp42 block 52
CCCCOc1ccc(C2OC34CCCCC3C(C#N)(C#N)C2(C#N)C(=N)O4)cc1 (stereo unspecified)	none (no result: MEX-5 binding)
O=C(OCCN1C(=O)c2cccc3c(N4CCOCC4)ccc(c23)C1=O)c1ccc(Cl)cc1Cl	MEX-5 binding inconclusive, EBV gp42 block 144
O=C(Nc1nc2ccc(F)cc2s1)C1CCN(S(=O)(=O)c2cc([N+](=O)[O-])ccc2Cl)CC1	HCV core dimer 46
CN1C=CC=C/C1=C1/N=C(c2ccccc2)OC1=O	none
Cn1nc(C(=O)OCC(=O)Nc2ccccc2[N+](=O)[O-])c2ccccc2c1=O	none (no result: NS3 helicase inh, MEX-5 binding, HCV core dimer, EBV gp42 block, EBNA-1 inhibitor)
O=C(Cc1c(F)cccc1Cl)Nc1ccc(S(=O)(=O)NCC2CCCO2)cc1 (stereo unspecified)	none
COc1ccc(NC(=O)c2cc3c(s2)CCC3)cc1S(=O)(=O)N1CCOCC1	HCV core dimer 94
NC(=O)[C@@H]1CCCN1Cc1c(C(=O)N2CCc3ccccc3C2)nc2ccc(Cl)cn12	MEX-5 binding -32 (no result: EBV gp42 block)
CC1(C)CC(=O)C2=C(C1)OC(N)=C(C#N)C2c1cc2c(cc1[N+](=O)[O-])OCO2 (stereo unspecified)	MEX-5 binding -55.7, EBV gp42 block 94.0
C=CCOc1ccc(C2OC34CCCCC3C(C#N)(C#N)C2(C#N)C(=N)O4)cc1 (stereo unspecified)	MEX-5 binding -45
Clc1ccc(CSc2nnc(-c3cccnc3)n2Cc2ccco2)c(Cl)c1	HCV core dimer 48.2
O=C(Cn1c2ccccc2c(=O)c2ccccc21)N/N=C/c1ccc(N2CCCC2)c([N+](=O)[O-])c1	HCV core dimer 51, EBV gp42 block 74
